Test results: PubChem BioAssay AID463186 (The Scripps Research Institute Molecular Screening Center, 2010)
Activity calls are given as the source filed them.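 How the source made its calls: active means mean luminescence fold change over vehicle of at least 10; inactive means the rest.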

Target: G2/mitotic-specific cyclin-B1 (Homo sapiens) (UniProt P14635)
Experiment: cyclin B1-luciferase fusion stabilization in HeLa – cell-based, luminescence, powder samples, selectivity assay for Wee1 degradation inhibitor project, late-stage follow-up (AID 463186)
Conditions: HeLa cyclin B-luciferase stability, at 0.1 µM, hits give high values
Procedure, shortened: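 Material: HeLa cells with cyclin B–luciferase fusion / Read-out basis: average fold-change versus DMSO vehicle / Replication: quadruplicate wells per compound / Technique: luminescence of luciferase reporter / Compound dosing: single dose, nominal 0.1 µM / Benchmarks: DMSO vehicle-treated cells as reference / Schedule: 48 h transfection, then 20 h compound exposure at 37 °C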

Sequence of G2/mitotic-specific cyclin-B1 (Homo sapiens) (P14635 whole entry, looked up, the tested form may be a part): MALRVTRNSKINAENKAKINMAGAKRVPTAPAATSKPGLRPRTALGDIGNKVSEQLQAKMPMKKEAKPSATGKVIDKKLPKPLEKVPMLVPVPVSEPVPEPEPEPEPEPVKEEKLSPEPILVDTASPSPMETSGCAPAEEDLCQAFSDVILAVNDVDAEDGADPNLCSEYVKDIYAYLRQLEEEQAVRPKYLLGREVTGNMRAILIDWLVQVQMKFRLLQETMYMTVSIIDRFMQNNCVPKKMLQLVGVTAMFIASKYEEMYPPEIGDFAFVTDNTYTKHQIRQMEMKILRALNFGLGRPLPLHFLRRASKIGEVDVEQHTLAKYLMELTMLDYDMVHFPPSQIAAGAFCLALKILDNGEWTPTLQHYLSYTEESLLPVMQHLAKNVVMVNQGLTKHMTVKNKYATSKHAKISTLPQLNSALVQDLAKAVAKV

| SMILES | fold change |
| --- | --- |
| c1ccc2[nH]c(CNc3nc(N4CCOCC4)nc4c3ncn4-c3ccsc3)nc2c1 | 4.15 (inactive) |
| O=[N+]([O-])c1cccc2[nH]c(CNc3nc(N4CCOCC4)nc4c3ncn4-c3ccsc3)nc12 | 2.62 (inactive) |
